From PubChem BioAssay
An excerpt weighted towards active compounds, which were near 2.5% of everything screened.
AF4-AF9 inh: MLL-AF4/AF9 protein interaction inhibition | P42568 | AlphaScreen, biotin-AF4 peptide binding to FLAG-AF9 | inhibition, % at 10 µM | hit rate 0.47% among 350,000 | AID 651704;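 active means every replicate reaching a set inhibition limit, whatever the replicate mean, cut at about 25% in these data; inconclusive means mean inhibition reaches that limit but some replicates miss it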;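 further: 0% = plate neutral control median and 100% = total signal loss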
Target sequence (P42568 whole entry, looked up): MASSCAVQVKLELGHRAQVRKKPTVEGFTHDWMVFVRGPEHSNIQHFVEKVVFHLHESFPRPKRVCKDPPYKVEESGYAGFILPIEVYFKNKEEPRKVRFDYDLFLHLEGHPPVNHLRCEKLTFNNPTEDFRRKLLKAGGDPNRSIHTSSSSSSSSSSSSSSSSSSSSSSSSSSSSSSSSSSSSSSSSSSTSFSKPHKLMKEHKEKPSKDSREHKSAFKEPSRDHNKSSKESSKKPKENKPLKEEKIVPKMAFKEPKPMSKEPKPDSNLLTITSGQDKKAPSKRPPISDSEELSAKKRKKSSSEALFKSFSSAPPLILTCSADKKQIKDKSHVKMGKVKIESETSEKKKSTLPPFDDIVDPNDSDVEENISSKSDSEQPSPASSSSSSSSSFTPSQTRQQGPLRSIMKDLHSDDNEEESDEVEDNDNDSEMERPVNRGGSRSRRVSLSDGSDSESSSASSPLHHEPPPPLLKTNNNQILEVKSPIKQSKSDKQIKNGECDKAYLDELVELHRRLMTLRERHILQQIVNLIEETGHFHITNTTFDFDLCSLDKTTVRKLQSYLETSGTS
FN deposit inh: fibronectin deposition inhibition; inhibition, % at 12.6 µM; AH1F fibroblasts, Alexa488-fibronectin deposition fluorescence, overnight; hit rate 0.086% among 350,000;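 active means mean inhibition across replicates of 30% or more, regardless of how many single replicates reach that level; inconclusive means mean under 30% yet at least half of replicates reach 30%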;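 further: positive control wells lacked labelled fibronectin entirely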
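Material: AH1F fibroblasts assembling fluorescent fibronectin matrix; amount: 10000 AH1F cells/well; medium: DMEM, 2% serum; reagent: Alexa488-fibronectin, 24 nM final in well; dosing: single compound dose, delivered by pin transfer; incubation: 1 h adhesion, overnight exposure; detection: fluorescence after three HBSS washes, excitation 485 nm, emission 525 nm; measure: fibronectin deposition inhibition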
PAX8 reporter: PAX8 transcriptional activity inhibition | inhibition, % at 12.6 µM | RMG-I TPO-luciferase reporter, SteadyGlo, 24 h | hit rate 1.2% among 360,000 | AID 652154;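 active means mean replicate inhibition at least 60% with every replicate also reaching 60%; inconclusive means only one of the two criteria is met; inactive means mean below 60% and not all replicates reaching 60%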;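 further: luciferase light reporting Pax8 driven TPO promoter activity; plate controls were median of neutral control wells for no effect and mitoxantrone controls for full effect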
Glyco luc inh: blocks N-linked glycosylation in D54 reporter cells; reporter increase, % at 12.5 µM; AID 588692; D54 ERlucT glycosylation luciferase reporter, 24 h; percent of 100 nM tunicamycin response; hit rate 0.23% among 360,000;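 active means mean luciferase reporter signal, scaled so untreated is 0 and the glycosylation-blocking control 100, at or above a set limit in every replicate; inconclusive means mean reaches the limit but not every replicate does; inactive means mean below the limit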;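 further: luciferase carries N-glycosylation sites so blocking glycosylation raises the light; 0% = median of neutral control wells and 100% = median of 100 nM tunicamycin wells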
EWS-Fli block: inhibitors of EWS/Fli oncoprotein transcriptional activity. A673 NR0B1-luciferase reporter, viability-normalised. inhibition, % at 12.6 µM. hit rate 0.67% among 350,000;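 active means mean inhibition of at least 50% after viability correction, with every replicate also passing that limit; inconclusive means mean reaches 50% but only one of two replicates passes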;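 further: firefly luciferase signal divided by Alamar Blue viability fluorescence both relative to DMSO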
Env fusion inh: HIV envelope-mediated fusion inhibition; HeLa-JRFL Env/CEM21 cell fusion, luciferase; inhibition, % at 12.3 µM; hit rate 1.1% among 360,000;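 active means mean replicate inhibition score of at least 50 and every replicate individually at or above 50; inconclusive means only one of the two criteria met; inactive means mean below 50 and not all replicates reaching 50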;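 further: 0% = plate neutral controls and 100% = maraviroc near 300 nM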
* = called active by the depositor; ? = inconclusive; nt = not tested or not shown; ! = not active in a repeat; [ ] = dose if it differs, or a comment.

SMILES	AF4-AF9 inh	FN deposit inh	PAX8 reporter	Glyco luc inh	EWS-Fli block	Env fusion inh
CCc1ccc2oc(C(=O)NCc3ccncc3)c(C)c2c1	nt	-1	nt	-3	nt	62*
CNC(=O)C[C@@H]1CC[C@H]2[C@H](COc3ccc(NC(=O)Nc4c(C)noc4C)cc3C(=O)N2C)O1	nt	-10	-11	nt	-4	11[16.7 µM]
COCC(=O)Nc1ccc2c(c1)[C@@H]1C[C@@H](CC(=O)NCc3ccc(OC)cc3)O[C@@H](CO)[C@@H]1O2	-1	-9	-4	nt	0	-13[16.7 µM]
CC(C)=CCNc1ncnc2c1c(C#N)cn2C1OC(CO)C(O)C1O (stereo not given)	-1	3	87*	2	33	58*
CO[C@H]1CN(C)C(=O)c2cc(NC(=O)CC(F)(F)F)ccc2OC[C@@H](C)N(C(=O)C2CC2)C[C@@H]1C	-6	6	nt	nt	2	29[16.7 µM]
Cc1ccc(S(=O)(=O)N(C)C[C@H]2Oc3ccc(NC(=O)Cc4ccccc4)cc3CC(=O)N([C@H](C)CO)C[C@H]2C)cc1	8	nt	-18	nt	-10	30[16.7 µM]
CCN(CC)S(=O)(=O)c1ccc(N2CCOCC2)c(NC(=O)c2ccco2)c1	4	nt	14	2	-3	58*
COCCn1c(SCC(=O)Nc2cc(C)on2)nnc1-c1ccccc1	34*	5	-1	0	3	1
COc1ccccc1-c1csc(C(NC(C)=O)c2ccc(F)c(F)c2)n1 (stereo not given)	-4	2	-16	?	-3	8
CC[C@]1(c2ccccc2OC)ON(c2ccccc2C(F)(F)F)C1=O	0	1	84*	nt	23	-10
COc1ccc2c3c(n(C)c2c1)[C@H](CO)N(C(=O)C1CC1)CC31CN(C(=O)C2CCOCC2)C1	-12	nt	0	nt	-8	nt
C[C@H](CO)N1C[C@H](C)[C@@H](CN(C)Cc2ccc(Oc3ccccc3)cc2)Oc2ccc(NC(=O)C3CCCCC3)cc2C1=O	nt	nt	nt	nt	14	38[16.7 µM]
Cc1cccc(C)c1NC(=O)C1(C)CN(S(C)(=O)=O)CC(=O)N1CCc1ccccc1F (stereo not given)	2	9	-4	nt	-6	57*
COc1ccc2c3c(n(C)c2c1)[C@H](CO)N(C(=O)Cc1ccccc1)CC31CCN(C(C)=O)CC1	-2	nt	nt	nt	12	nt
O=c1cc(O)c2sc(Nc3ccc(Cl)c(F)c3)nc2[nH]1	nt	1	70*	-2	29	31
COC(=O)c1cn(CC(=O)NCc2ccco2)c2ccccc12	nt	31*	nt	2	nt	-31
CN1CCc2cccc3c2[C@H]1Cc1ccc(O)c(O)c1-3	29*!	-8	?	-9	-49	39
COC(=O)[C@]1(C)CCC[C@@]2(C)C3CC[C@@]4(C)C[C@]3(CCC21)CC(=O)N4 (stereo not given in full)	nt	0	6	0	-3	15
Cn1cccc1C(=O)NC(=O)COC(=O)c1ccc(S(C)(=O)=O)c([N+](=O)[O-])c1	nt	nt	nt	-10	nt	nt
O=C(Nc1cccc(F)c1)N1CCCCN2[C@H](CO)[C@@H](c3ccc(-c4ccccc4F)cc3)[C@H]2C1	3	nt	94*	nt	32	nt
C[C@H](CO)N1C[C@H](C)[C@H](CN(C)Cc2ccc(Cl)c(Cl)c2)OCCCC[C@H](C)Oc2ccc(NC(=O)Nc3ccccc3)cc2C1=O	-1	-5	100*	nt	-4	71*[16.7 µM]
COc1ccc(CCNc2ccc(C(CC(N)=O)NC(=O)Cc3ccc(Br)cc3)cc2[N+](=O)[O-])cc1 (stereo not given)	5	-2	18	0	8	74*
O=C1N(Cc2ccccc2)Cc2ccccc2[C@@H]2OC(c3ccc(OCCCO)cc3)=N[C@]12Cc1ccccc1	1	nt	64*	nt	10	9[16.7 µM]
C[C@H]1CCCCO[C@H](CN(C)CC2CCCCC2)[C@@H](C)CN([C@@H](C)CO)C(=O)c2cc(NC(=O)c3ccccc3)ccc2O1	0	1	13	nt	2	?
C[C@H](CO)N1C[C@H](C)[C@@H](CN(C)S(=O)(=O)c2ccc(F)cc2)Oc2ccc(NS(=O)(=O)c3cn(C)cn3)cc2CC1=O	-8	nt	nt	nt	-5	64*[16.7 µM]
SMILES	AF4-AF9 inh	FN deposit inh	PAX8 reporter	Glyco luc inh	EWS-Fli block	Env fusion inh
CCN(CC(=O)Nc1c(F)cccc1F)C(=O)c1cc(S(=O)(=O)N(C)C)ccc1N1CCCC1	-9	-2	90*	2	-2	-4
COc1ccc(-c2noc(CCC(=O)O)n2)cc1	nt	-4	1	0	nt	-10
C[C@@H]1CN([C@H](C)CO)S(=O)(=O)c2ccc(C3=CCCCC3)cc2O[C@@H]1CN(C)S(=O)(=O)c1ccc(F)cc1	1	nt	nt	nt	14	58*[16.7 µM]
COc1ccc(NC(=O)C2Cc3c(-c4cccc(NC(C)=O)c4)ccnc3O2)cn1 (stereo not given)	3	4	51	21	63*	-18
O=C1NC(=O)C2(CCc3ccccc32)N1 (stereo not given)	nt	nt	nt	0	nt	nt
O=C(NCc1ccccc1)C1Cc2c(-c3ccc4c(c3)OCO4)ccnc2O1 (stereo not given)	0	-31	68*	13	60*	-203
Cc1ccc(S(=O)(=O)C2(C(=O)N3CCN(c4cc(C)ccc4C)CC3)CC2)cc1	38*	-6	-15	-4	5	15
C[C@@H]1CCCCO[C@H](CN(C)Cc2ccc(C(F)(F)F)cc2)[C@@H](C)CN([C@H](C)CO)C(=O)c2cc(NS(=O)(=O)c3ccc(F)cc3)ccc2O1	-1	2	-3	nt	-9	29[16.7 µM]
Cc1noc(C)c1NC(=O)N(C)C[C@H]1Oc2c(NC(=O)c3cnccn3)cccc2C(=O)N([C@@H](C)CO)C[C@@H]1C	-4	-6	nt	nt	2	nt
O=C(Nc1ccc(-c2ccccc2)cc1)[C@@H]1[C@@H](CO)[C@@H]2Cn3c(cccc3=O)[C@@H]2N1CC1CCCC1	13	nt	-18	nt	20	nt
COc1ccc(NC(=O)N(C)C[C@@H]2Oc3c(NS(=O)(=O)c4ccc(F)cc4)cccc3C(=O)N([C@H](C)CO)C[C@@H]2C)cc1	nt	nt	-1	nt	6	-112[16.7 µM]
C[C@@H]1CN([C@@H](C)CO)C(=O)c2cc(NC(=O)C3CCCCC3)ccc2O[C@@H](C)CCCCO[C@H]1CN(C)Cc1ccc2c(c1)OCO2	-1	nt	5	nt	6	-23[16.7 µM]
COc1ccc(C[C@H]2CN3C(=NC[C@@H]3Cc3ccccc3)N2CCNC(=O)c2ccc(C)c(Br)c2)cc1	nt	nt	nt	-6	nt	nt
CCC/C=C(\CCC)C(NS(=O)(=O)c1cccc2cccnc12)c1ccc(C(=O)OC)cc1 (stereo not given)	-12	-9	6	nt	0	90*
N#Cc1c(F)cccc1N1CCC(C#N)CC1	-2	13	-23	-2	8	64*
O=C(Nc1ccccc1C(=O)Nc1nnc(C(F)(F)F)s1)c1ccccc1Cl	3	3	63*	-7	17	18
CC(C)C[C@@]12C(=O)N(c3cccc(F)c3)C(=O)N1[C@H](c1ccc(F)cc1)[C@@H]1C(=O)N(C3CCCCC3)C(=O)[C@@H]12	0	2	8	-6	9	9
CO[C@H]1CC[C@@H]2CCN(C)C(=O)[C@H](C)N(C)C(=O)c3cc(C#N)ccc3OC[C@H]1O2	-1	1	3	nt	5	25[16.7 µM]
